Data on one compound can be found in ChEMBL document CHEMBL4334451, “Natural Alkaloid Berberine Activity against Pseudomonas aeruginosa MexXY-Mediated Aminoglycoside Resistance: In Silico and in Vitro Studies” (J Nat Prod, 2019).

Structures are written as SMILES. The source made the active and inactive calls. No cut-off for these calls is given here.

Assay type in all cases: protein-complex assay
Test [1] concerns the target T1, MexXY/OprM (Pseudomonas aeruginosa (strain ATCC 15692 / DSM 22644 / CIP 104116 / JCM14847 / LMG 12228 / 1C / PRS 101 / PAO1)) (UniProt Q51487+Q9ZNG9+Q9ZNG8). In words: Inhibition of MexXY/OPRM in Pseudomonas aeruginosa C6 assessed as reduction in bacterial resistance to tobramycin by measuring tobramycin MIC at 80 ug/ml incubated for 24 to 48 hrs by broth microdilution method (reference value: 2 ug/ml). (In general: Dilution methods test growth across graded concentrations, often in twofold steps.)

Test [2] addresses T1, MexXY/OprM (Pseudomonas aeruginosa (strain ATCC 15692 / DSM 22644 / CIP 104116 / JCM14847 / LMG 12228 / 1C / PRS 101 / PAO1)). In words: Inhibition of MexXY/OPRM in Pseudomonas aeruginosa C25 assessed as reduction in bacterial resistance to tobramycin by measuring tobramycin MIC at 80 ug/ml incubated for 24 to 48 hrs by broth microdilution method (reference value: 16 ug/ml).

Test [3] shares this target. As to the kind of experiment: Inhibition of MexXY/OPRM in Pseudomonas aeruginosa C30 assessed as reduction in bacterial resistance to tobramycin by measuring tobramycin MIC at 80 ug/ml incubated for 24 to 48 hrs by broth microdilution method (reference value: 8 ug/ml).
Test [4] shares this target. In words: Inhibition of MexXY/OPRM in Pseudomonas aeruginosa C31 assessed as reduction in bacterial resistance to tobramycin by measuring tobramycin MIC at 80 ug/ml incubated for 24 to 48 hrs by broth microdilution method (reference value: 8 ug/ml).
Test [5] has the same target. In words: Inhibition of MexXY/OPRM in Pseudomonas aeruginosa C70 assessed as reduction in bacterial resistance to tobramycin by measuring tobramycin MIC at 80 ug/ml incubated for 24 to 48 hrs by broth microdilution method (reference value: 32 ug/ml).
For test [6] the target is unchanged. In words: Inhibition of MexXY/OPRM in Pseudomonas aeruginosa C76 assessed as reduction in bacterial resistance to tobramycin by measuring tobramycin MIC at 80 ug/ml incubated for 24 to 48 hrs by broth microdilution method (reference value: 32 ug/ml).
For test [7] the target is unchanged. In words: Inhibition of MexXY/OPRM in Pseudomonas aeruginosa C84 assessed as reduction in bacterial resistance to tobramycin by measuring tobramycin MIC at 80 ug/ml incubated for 24 to 48 hrs by broth microdilution method (reference value: 0.5 ug/ml). The essentials: (§1)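 Broth microdilution per CLSI, with P. aeruginosa ATCC 27853 as reference strain, in 2-fold dilution series. Plates were incubated at 37°C and read for visible growth at 24 and 48 h. Berberine stock was in 50% DMSO/50% methanol, with final DMSO kept near 1%. Berberine was tested at 10–320 µg/ml, alone or at a fixed level with serial tobramycin.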

Test [8] shares this target. As to the kind of experiment: Inhibition of MexXY/OPRM in Pseudomonas aeruginosa C86 assessed as reduction in bacterial resistance to tobramycin by measuring tobramycin MIC at 80 ug/ml incubated for 24 to 48 hrs by broth microdilution method (reference value: 128 ug/ml). The method in brief: as §1
Test [9] shares this target. In words: Inhibition of MexXY/OPRM in Pseudomonas aeruginosa C98 assessed as reduction in bacterial resistance to tobramycin by measuring tobramycin MIC at 80 ug/ml incubated for 24 to 48 hrs by broth microdilution method (reference value: 64 ug/ml). The method in brief: as §1
The target is the same in test [10]. In words: Inhibition of MexXY/OPRM in Pseudomonas aeruginosa C67 assessed as reduction in bacterial resistance to tobramycin by measuring tobramycin MIC at 80 ug/ml incubated for 24 to 48 hrs by broth microdilution method (reference value: 16 ug/ml).
Test [11] shares this target. In words: Inhibition of MexXY/OPRM in Pseudomonas aeruginosa C95 assessed as reduction in bacterial resistance to tobramycin by measuring increase in tobramycin-mediated bactericidal activity at 80 ug/ml in presence of 0.5XMIC tobramycin measured after 4 hrs by Time-kill curve analysis.
The target is the same in test [12]. In words: Inhibition of MexXY/OPRM in Pseudomonas aeruginosa C95 assessed as reduction in bacterial resistance to tobramycin by measuring log reduction in colony forming unit at 80 ug/ml in presence of 1XMIC to 2XMIC tobramycin measured after 24 hrs by Time-kill curve analysis.
For test [13] the target is unchanged. In words: Inhibition of MexXY/OPRM in Pseudomonas aeruginosa C25 assessed as bacterial growth up to 320 ug/ml incubated for 24 to 48 hrs by broth microdilution method. The method in brief:
(§2)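 Broth microdilution following CLSI guidelines, with P. aeruginosa ATCC 27853 as reference strain. Berberine was tested at 2-fold concentrations from 10 to 320 µg/ml, dissolved in 50% DMSO/50% methanol, with the top concentration set to keep final DMSO close to 1%. Plates were incubated at 37°C and read for visible growth at 24 and 48 h.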

The target is the same in test [14]. In words: Inhibition of MexXY/OPRM in Pseudomonas aeruginosa C54 assessed as bacterial growth up to 320 ug/ml incubated for 24 to 48 hrs by broth microdilution method. The method in brief:
as §2

For test [15] the target is unchanged. As to the kind of experiment: Inhibition of MexXY/OPRM in Pseudomonas aeruginosa C59 assessed as bacterial growth up to 320 ug/ml incubated for 24 to 48 hrs by broth microdilution method. The method in brief:
as §2

Test [16] shares this target. In words: Inhibition of MexXY/OPRM in Pseudomonas aeruginosa C73 assessed as bacterial growth up to 320 ug/ml incubated for 24 to 48 hrs by broth microdilution method. The method in brief: as §2
Test [17] has the same target. In words: Inhibition of MexXY/OPRM in Pseudomonas aeruginosa C83 assessed as bacterial growth up to 320 ug/ml incubated for 24 to 48 hrs by broth microdilution method. The essentials: as §2
For test [18] the target is unchanged. In words: Inhibition of MexXY/OPRM in Pseudomonas aeruginosa C103 assessed as bacterial growth up to 320 ug/ml incubated for 24 to 48 hrs by broth microdilution method. The essentials: as §2
Test [19] has the same target. As to the kind of experiment: Inhibition of MexXY/OPRM in Pseudomonas aeruginosa C6 assessed as reduction in bacterial resistance to tobramycin by measuring fold reduction in tobramycin MIC at 80 ug/ml incubated for 24 to 48 hrs by broth microdilution method.
Test [20] shares this target. In words: Inhibition of MexXY/OPRM in Pseudomonas aeruginosa C25 assessed as reduction in bacterial resistance to tobramycin by measuring fold reduction in tobramycin MIC at 80 ug/ml incubated for 24 to 48 hrs by broth microdilution method.
For test [21] the target is unchanged. As to the kind of experiment: Inhibition of MexXY/OPRM in Pseudomonas aeruginosa C83 assessed as reduction in bacterial resistance to tobramycin by measuring fold reduction in tobramycin MIC at 80 ug/ml incubated for 24 to 48 hrs by broth microdilution method.
The target is the same in test [22]. In words: Inhibition of MexXY/OPRM in Pseudomonas aeruginosa C86 assessed as reduction in bacterial resistance to tobramycin by measuring fold reduction in tobramycin MIC at 80 ug/ml incubated for 24 to 48 hrs by broth microdilution method. The essentials:
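Tobramycin MIC by CLSI broth microdilution at 37°C, read at 24 and 48 h, with and without a fixed berberine concentration selected from checkerboard assays. Berberine stock was in 50% DMSO/50% methanol, final DMSO about 1%. A 2-fold decrease in tobramycin MIC was scored as synergy.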

For test [23] the target is unchanged. As to the kind of experiment: Inhibition of MexXY/OPRM in Pseudomonas aeruginosa AR48 assessed as reduction in bacterial resistance to tobramycin by measuring fold reduction in tobramycin MIC at 80 ug/ml incubated for 24 to 48 hrs by broth microdilution method.

As for `COc1ccc2cc3[n+](cc2c1OC)CCc1cc2c(cc1-3)OCO2` [BERBERINE], the MIC in test [1] stood at 0.5 mg/L; in test [2], 1 mg/L; in test [3], 8 mg/L; in [4], 8 mg/L; in [5] it was 8 mg/L; in test [6], 16 mg/L. The MIC in test [7] is 0.125 mg/L; in test [8] it was 16 mg/L; in test [9] it was 32 mg/L; in [10], 16 mg/L. Further, the inhibition result in test [11] was “Active”. Moreover, the Activity in test [12] came out at 2 log10CFU. Besides, the inhibition entry in [13], in test [14], in test [15], in test [16], in test [17] and in test [18] was “inactive” throughout. In addition, the fold change (FC) in test [19] was over 2; in test [20], 16; in [21], over 2; in test [22], over 2; in [23], over 2.
